Experiments:
PC-3 = assay: Antiproliferative activity against human PC3 cell line by MTT assay; type: functional
Method in brief: (§1)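 Cells seeded at 2000 to 15000 per well, exposed to drug at 1 to 100 µM for 96 h at 37 °C, 5% CO2; untreated wells as negative control. MTT (5 mg/mL) added for final 2-4 h, formazan dissolved in DMSO, absorbance at 595 nm. GI50 (50% reduction in living cells vs untreated) from nonlinear regression of % survival against concentration.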

HeLa = assay: Antiproliferative activity against human HeLa cell line by MTT assay; type: functional; method in brief: as §1
[1] = target: T1, Calpain-1 catalytic subunit (Sus scrofa, UniProt P35750); assay: Inhibition of porcine erythrocyte mu calpain
T1 sequence (P35750 whole entry): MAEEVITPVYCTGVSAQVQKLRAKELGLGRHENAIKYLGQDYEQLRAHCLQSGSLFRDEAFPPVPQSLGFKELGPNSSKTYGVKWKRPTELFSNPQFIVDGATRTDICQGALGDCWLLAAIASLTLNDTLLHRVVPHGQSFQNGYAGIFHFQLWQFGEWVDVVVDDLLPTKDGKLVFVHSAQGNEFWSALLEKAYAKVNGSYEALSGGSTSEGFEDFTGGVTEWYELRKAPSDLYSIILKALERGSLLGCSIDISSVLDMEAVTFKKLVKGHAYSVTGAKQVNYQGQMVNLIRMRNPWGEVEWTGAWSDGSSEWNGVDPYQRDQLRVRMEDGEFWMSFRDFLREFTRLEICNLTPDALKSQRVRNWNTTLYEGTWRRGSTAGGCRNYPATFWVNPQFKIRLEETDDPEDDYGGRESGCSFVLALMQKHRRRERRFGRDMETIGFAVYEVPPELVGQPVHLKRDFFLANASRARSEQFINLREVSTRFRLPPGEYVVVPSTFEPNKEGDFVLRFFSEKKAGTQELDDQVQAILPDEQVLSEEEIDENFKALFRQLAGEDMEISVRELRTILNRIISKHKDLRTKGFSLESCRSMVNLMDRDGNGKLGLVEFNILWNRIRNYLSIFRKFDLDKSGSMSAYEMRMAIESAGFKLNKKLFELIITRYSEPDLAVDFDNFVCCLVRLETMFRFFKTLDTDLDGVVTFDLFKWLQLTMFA
Method in brief: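 µ-Calpain (1 µg, porcine erythrocyte) in 50 mM Tris HCl pH 7.4, 50 mM NaCl, 10 mM DTT, 1 mM EDTA, 1 mM EGTA, 5 mM CaCl2, fluorogenic Suc-Leu-Tyr-AMC at 0.2 or 1.0 mM, varying inhibitor in DMSO (2% total). Ki from Dixon plots (1/v vs I) of triplicate-averaged data, intersecting lines r ≥ 0.95.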

Daudi = assay: Antiproliferative activity against human Daudi cell line by MTT assay; type: functional; method in brief: as §1
Jurkat [2] = assay: Antiproliferative activity against human Jurkat cell line by MTT assay; type: functional; method in brief: as §1
DU-145 = assay: Antiproliferative activity against human DU145 cell line by MTT assay; type: functional; method in brief: as §1
Cathepsin B = Cathepsin B (Homo sapiens, UniProt P07858); assay: Inhibition of human liver cathepsin B
Method in brief: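 Human liver cathepsin B (1 nM) in 50 mM NaOAc pH 6.0, 1 mM EDTA, 0.5 mM DTT, with Z-Arg-Arg-AMC at 50 or 250 µM and varying inhibitor in DMSO (2% total). Ki from Dixon plots of triplicate-averaged data, intersecting lines r ≥ 0.95; selectivity ratio = cathepsin B Ki / µ-calpain Ki.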

Jurkat [3] = assay: Inhibition of calpain-mediated production of spectrin breakdown products in Jurkat cells at 20 uM; type: functional, Homo sapiens; set-up: scale not given: the % may be the effect or the level left
Method in brief: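 Jurkat cells washed in HEPES-buffered saline, preincubated 10 min with inhibitor at 20 µM, then ionomycin (20 µM final) and Ca2+ (5 mM final) added; 60 min at 37 °C. Lysates resolved by SDS-PAGE, immunoblotted for α-spectrin and β-actin, chemiluminescence. 145/150-kDa spectrin breakdown doublet quantified by densitometry, normalized to β-actin.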

[4] = Selectivity ratio, Ki for human cathepsin B/Ki for porcine mu calpain

Structure (SMILES)	GI50 (PC-3) [µM]	GI50 (HeLa) [µM]	Ki [1] [µM]	GI50 (Daudi) [µM]	GI50 (Jurkat [2]) [µM]	GI50 (DU-145) [µM]	Ki (Cathepsin B) [µM]	Activity (Jurkat [3]) [%]	Selectivity ratio [4]
O=CC(Cc1ccccc1)NC(=O)[C@H]1CCCN1S(=O)(=O)c1ccc([N+](=O)[O-])cc1 (stereo not given in full)	49.3	40.4	0.02	32.5	33.8	42.4	3.75	22.8	188
Cc1ccc(S(=O)(=O)N2CSC[C@@H]2C(=O)NC(C=O)Cc2ccccc2)cc1 (stereo not given in full)	5.17	4.37	0.07	2.17	3.21	6	0.119	82.4	1.7
Cc1ccc(S(=O)(=O)N2CCC[C@@H]2C(=O)NC(C=O)Cc2ccccc2)cc1 (stereo not given in full)	40.1	48.9	0.081	16.7	17.6	45.2	12.1		151
COc1ccc(S(=O)(=O)N2CCC[C@@H]2C(=O)NC(C=O)Cc2ccccc2)cc1 (mixture of isomers)	19.7	38.5	0.037	35.3	25.4	63.2	1.48		40
O=CC(Cc1ccccc1)NC(=O)[C@H]1CSCN1S(=O)(=O)c1ccc(I)cc1 (mixture of isomers)	6.38	5.42	0.042	4.48	5.97	6.29	0.11		2.61
Cc1ccc(S(=O)(=O)N2CCC[C@@H]2C(=O)NC(Cc2ccccc2)C(=O)C(=O)NCCc2ccccc2)cc1 (mixture of isomers)	20.8	22.9	0.85	19.6	21.9	22.6	6.9		8.12
CCCCS(=O)(=O)N1CCC[C@@H]1C(=O)NC(C=O)Cc1ccccc1 (mixture of isomers)			0.313				1.48		4.72
O=CC(Cc1ccccc1)NC(=O)[C@H]1CSCN1S(=O)(=O)c1ccc(Br)cc1 (mixture of isomers)			0.074				0.09		1.21
O=CC(Cc1ccccc1)NC(=O)[C@H]1CCCN1S(=O)(=O)c1ccc(Br)cc1 (mixture of isomers)			0.128				4.42		34.5
O=CC(Cc1ccccc1)NC(=O)[C@H]1CCCN1S(=O)(=O)c1ccc(Cl)cc1 (mixture of isomers)			0.141				5.4		38.2
O=CC(Cc1ccccc1)NC(=O)[C@H]1CCCN1S(=O)(=O)c1ccc(F)cc1 (mixture of isomers)	27.1	27.4	0.386	24.8	24.2	24.8	6.99		18.1
COc1ccc(S(=O)(=O)N2CCC[C@@H]2C(=O)NC(Cc2ccccc2)C(=O)C(=O)NCCc2ccccc2)cc1 (mixture of isomers)	14.6	31.4	0.45	22.4	23.8	30	2.59		5.7
O=CC(Cc1ccccc1)NC(=O)[C@H]1CCCN1S(=O)(=O)c1ccccc1[N+](=O)[O-] (mixture of isomers)			0.424				4.61		10.9
O=CC(Cc1ccccc1)NC(=O)[C@H]1CCCN1S(=O)(=O)c1ccccc1 (mixture of isomers)			0.196				2.47		13
O=CC(Cc1ccccc1)NC(=O)[C@H]1CCCN1S(=O)(=O)c1cccc2ccccc12 (mixture of isomers)			0.191				2.54		13
O=CC(Cc1ccccc1)NC(=O)[C@H]1CSCN1S(=O)(=O)c1ccc(F)cc1 (mixture of isomers)	7.04	7.12	0.11	3.54	6.13	6.22	0.34		3.09
O=CC(Cc1ccccc1)NC(=O)[C@H]1CSCN1S(=O)(=O)c1ccc(Cl)cc1 (mixture of isomers)			0.09				0.23		2.5
CC(C)S(=O)(=O)N1CCC[C@@H]1C(=O)NC(C=O)Cc1ccccc1 (mixture of isomers)			0.836				3.5		1.19
O=CC(Cc1ccccc1)NC(=O)[C@H]1CCCN1S(=O)(=O)c1ccc(I)cc1 (mixture of isomers)			0.033				4.18		131
O=CC(Cc1ccccc1)NC(=O)[C@H]1CCCN1S(=O)(=O)c1cccc([N+](=O)[O-])c1 (mixture of isomers)			0.256				5.45		21.3
O=C(NCCc1ccccc1)C(=O)C(Cc1ccccc1)NC(=O)[C@H]1CCCN1S(=O)(=O)c1ccc([N+](=O)[O-])cc1 (mixture of isomers)	27.8	27.6	0.28	23.1	21.3	31.8	12.1		18.1

Reference: ChEMBL document CHEMBL1146033, “Synthesis, calpain inhibitory activity, and cytotoxicity of P2-substituted proline and thiaproline peptidyl aldehydes and peptidyl alpha-ketoamides” (J Med Chem, 2006)
